Bioassay records from PubChem.
Compounds with a hit are over-represented: about 1.9% of the library has one in this group of screens.
Xi reactivation: activators of inactive X chromosome reactivation, primary screen, imaging, XiGFP fibroblasts, GFP high-content imaging, set 2; XiGFP mouse fibroblasts, % GFP-positive cells imaging, 3 d; cells co-treated with 5-aza-dC sensitizer; scaled so ellipticine positive control = 100%; activation, % at 7.58 µM; actives 0.055% (n = 360,000);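 active = mean normalized replicate activation at least 10% and every replicate at or above 10%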
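System: SV40-immortalized XiGFP fibroblast cells, line 68-5-11 / Incubation: 3-day compound exposure, then 15 min fixation at room temperature / Compound: single concentration per compound, delivered by pin transfer / Buffer or medium: DMEM plus 5-aza-dC sensitizer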
Rin1-Abl PPI inh: inhibitors of Rin1-Abl protein binding, primary screen, biochemical, TR-FRET | Tyrosine-protein kinase ABL1 (Homo sapiens) + Ras and Rab interactor 1 (Homo sapiens), … | inhibition, % at 7.35 µM | actives 0.4% (n = 360,000); in the data active = inhibition above about 5%, passing the limit was not always enough
ABHD5-PLIN5 inh: ABHD5-PLIN5 interaction inhibitors, primary screen, cell lysate, split luciferase complementation, luminescence. Split G. princeps luciferase complementation, 4 h. inhibition, % at 4 µM. actives 0.78% (n = 360,000);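 active = inhibition above the mean inhibition across every tested compound plus 3 SD, cut at about 22% in these data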
Target sequence (Q00G26 whole entry, looked up): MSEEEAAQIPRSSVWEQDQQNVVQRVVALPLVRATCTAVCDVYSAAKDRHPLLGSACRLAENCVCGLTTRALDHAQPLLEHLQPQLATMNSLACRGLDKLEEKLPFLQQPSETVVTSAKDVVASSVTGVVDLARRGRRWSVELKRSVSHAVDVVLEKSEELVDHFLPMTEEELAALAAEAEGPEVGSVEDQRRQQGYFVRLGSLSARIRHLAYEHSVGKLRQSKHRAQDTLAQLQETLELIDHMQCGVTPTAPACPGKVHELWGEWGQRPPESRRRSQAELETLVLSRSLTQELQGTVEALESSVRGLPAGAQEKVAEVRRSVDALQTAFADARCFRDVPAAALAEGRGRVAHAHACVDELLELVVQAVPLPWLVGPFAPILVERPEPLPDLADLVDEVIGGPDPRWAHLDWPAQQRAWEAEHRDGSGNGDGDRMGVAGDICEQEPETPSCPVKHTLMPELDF
Target sequence (Q8WTS1 whole entry, looked up): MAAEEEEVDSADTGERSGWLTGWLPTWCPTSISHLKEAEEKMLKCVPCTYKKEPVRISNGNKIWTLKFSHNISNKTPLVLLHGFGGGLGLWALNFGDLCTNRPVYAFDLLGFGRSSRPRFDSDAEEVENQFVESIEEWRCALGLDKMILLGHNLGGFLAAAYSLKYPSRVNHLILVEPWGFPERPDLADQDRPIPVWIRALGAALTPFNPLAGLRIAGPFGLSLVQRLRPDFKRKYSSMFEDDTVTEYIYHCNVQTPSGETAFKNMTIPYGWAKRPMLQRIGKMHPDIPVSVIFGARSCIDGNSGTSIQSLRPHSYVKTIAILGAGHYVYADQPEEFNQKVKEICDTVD
Rpn11 inh: Rpn11 (PSMD14) deubiquitinase inhibitors, primary screen, biochemical, fluorescence polarization, uHTS | 26S proteasome non-ATPase regulatory subunit 14 (Homo sapiens), O00487 | human 26S proteasome, Ub4-pepOG fluorescence polarization; 20S core pre-blocked with epoxomicin | inhibition, % at 20 µM | actives 0.59% (n = 360,000);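 active = inhibition at 20 µM, scaled to each plate's controls, above about 33%, limit read from the data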
NadD block: inhibitors of S. aureus NadD, primary screen, biochemical, colorimetric, uHTS | Nicotinate-nucleotide adenylyltransferase NadD (Staphylococcus aureus N315) | purified NadD enzyme, colorimetric absorbance read-out | inhibition, % at 20 µM | AID 602399, 2012 | actives 0.78% (n = 360,000); in the data active = inhibition above about 26%
Large screens that a line does not name were inactive.

O=C(CNC(=O)/C=C/c1ccco1)N=Nc1c(O)[nH]c2ccccc12	NadD block 34
C[n+]1c2cc(N)ccc2cc2ccc(N)cc21	Xi reactivation 53, NadD block 33
CCc1nnc(NC(=O)CSc2sc3c(O)cc(=O)[nH]c3c2C#N)s1	Rpn11 inh 61
CN1CCN(c2nc(C(N)=O)cc(-c3ccccc3)n2)CC1	Rpn11 inh 39.4 (no result: Xi reactivation)
COc1ccc(C(=O)/C=C/C(=O)N(CC(=O)NC2CCCCC2)Cc2cccs2)c(O)c1	ABHD5-PLIN5 inh 70
COc1cc2c(cc1OC)C1(Nc3c-2c(-c2ccccc2)nn3-c2ccccc2)C(=O)Nc2ccccc21 (stereo not drawn)	NadD block 39.8 (no result: Xi reactivation)
COc1cccc(C#Cc2ccc([C@H]3[C@@H](CO)N4C(=O)CN(C(C)=O)C[C@@H]34)cc2)c1	none (no result: Rin1-Abl PPI inh, ABHD5-PLIN5 inh, Rpn11 inh, NadD block)
COc1cc(/C=C/C(=O)OC[C@H]2O[C@H](OC3(CO)OC(CO)C(O)C3O)[C@H](O)[C@@H](O)[C@@H]2O)ccc1O (stereo partly drawn)	none
CN1C(=O)c2cc(NC(=O)C3CC3)ccc2OC[C@@H]2O[C@@H](CC(=O)NCCc3ccncc3)CC[C@H]21	none (no result: Rin1-Abl PPI inh, ABHD5-PLIN5 inh, Rpn11 inh, NadD block)
O=C(CCN1C(=O)/C(=C/C=C/c2ccccc2)SC1=S)Nc1nccs1	NadD block 41 (no result: Xi reactivation)
O=C(C[C@H]1C=C[C@@H](NC(=O)Nc2ccc3c(c2)OCO3)[C@@H](CO)O1)NCc1ccccc1	none (no result: Rin1-Abl PPI inh, ABHD5-PLIN5 inh, Rpn11 inh, NadD block)
Cc1ccc(-c2cc(-c3ccc(F)cc3)nc(N)c2C#N)o1	none (no result: Xi reactivation)
Cc1noc(/C=C/c2ccco2)c1S(=O)(=O)N1CCC(C(=O)N2CCc3ccccc3C2)CC1	ABHD5-PLIN5 inh 22.0, NadD block 46.9 (no result: Xi reactivation)
C/C(=C\c1ccccc1F)C(=O)c1c(C)cc(C)[nH]c1=O	none
C[C@H](CO)N1C[C@H](C)[C@@H](CN(C)Cc2ccccc2)Oc2cc(C3=CCCCC3)ccc2S1(=O)=O	none (no result: Rin1-Abl PPI inh, ABHD5-PLIN5 inh, Rpn11 inh, NadD block)
CC(=O)NNc1ncnc2ccccc12	none
Nc1ccc2cc3[nH]c4cc(N)ccc4c3nc2c1	Xi reactivation 62.8, NadD block 54.0
Cc1ccc(C(=O)Oc2ccc(/C=C3\C(=N)N4N=C(N5CCOCC5)SC4=NC3=O)cc2)cc1	NadD block 40.4
Cc1[nH]c(=O)c(C(=O)/C=C/c2ccccc2F)c2c1CCCC2	ABHD5-PLIN5 inh 51 (no result: Xi reactivation)
CC(C)Oc1ccc(C(=O)N/N=C/c2ccc(-c3ccc(S(=O)(=O)Nc4ncccn4)cc3)o2)cc1	NadD block 35.1 (no result: Xi reactivation)
O=C(C[n+]1ccc(/C=C/c2ccccc2)cc1)c1ccc2c(c1)OCCO2	ABHD5-PLIN5 inh 23.1
Cc1cc(/C=C2\SC(=S)NC2=O)c(C)n1-c1cccc(O)c1	NadD block 30.2 (not shown: Rpn11 inh)
CN1CCc2c(sc3nc(NN)n(-c4ccc(Cl)cc4)c(=O)c23)C1	Rpn11 inh 46.1 (no result: Xi reactivation)
COc1ccc2c3c(n(C)c2c1)[C@@H](CO)N(CC1CC1)CC31CN(C(=O)c2ccccc2)C1	none (no result: Rin1-Abl PPI inh, ABHD5-PLIN5 inh, Rpn11 inh, NadD block)
COc1ccccc1NC(=S)N=Nc1c(O)[nH]c2ccc(Br)cc12	NadD block 29.8
O=C(NCCOc1nc(N2CCCCC2)nc(N2CCOCC2)n1)Nc1ccccc1	none (no result: Xi reactivation)
OCc1ccccc1CNCc1ccccc1	none (no result: Xi reactivation)
O=c1cc(-c2ccc(O)cc2)oc2ccc3ccccc3c12	none
C[C@H]1CCCCO[C@@H](CN(C)C(=O)Nc2ccccc2)[C@@H](C)CN([C@@H](C)CO)C(=O)c2cc(NC(=O)Nc3cccc4ccccc34)ccc2O1	none (no result: Rin1-Abl PPI inh, ABHD5-PLIN5 inh, Rpn11 inh, NadD block)
Cc1ccc(-n2c(C)cc(/C=N/NC(=O)Cn3c4ccccc4c(=O)c4ccccc43)c2C)cc1	NadD block 37
C/C(CC(=O)Nc1ccc(Cl)c(C(F)(F)F)c1)=N\NC(=O)c1cc2ccccc2cc1O	NadD block 36.0
C[C@H]1CN([C@@H](C)CO)S(=O)(=O)c2ccc(C3=CCCCC3)cc2O[C@@H]1CN(C)C(=O)Cc1ccncc1	none (no result: Rin1-Abl PPI inh, ABHD5-PLIN5 inh, Rpn11 inh, NadD block)
O=C(N/N=C\C=C\c1ccco1)C1COc2ccccc2O1 (stereo not drawn)	ABHD5-PLIN5 inh 23
CC(=O)Oc1cccc(N2C(=O)c3cccc4c([N+](=O)[O-])ccc(c34)C2=O)c1	Xi reactivation 12.5
CCn1c(SCC(=O)Nc2oc(-c3ccccc3)c(-c3ccccc3)c2C#N)nnc1-c1cc(OC)cc(OC)c1	NadD block 51 (no result: Xi reactivation)
